What was measured:
[1] = target: NAD(P)H dehydrogenase [quinone] 1 (Mus musculus) (UniProt Q64669); test: Induction of QR1-mediated cytoprotective activity in mouse Hepa-1c1c7 cells at 50 uM assessed as cell survival; assay type: cell-based
Aromatase [2] = target: T1, Aromatase (Homo sapiens, UniProt P11511)
T1 sequence (P11511 whole entry): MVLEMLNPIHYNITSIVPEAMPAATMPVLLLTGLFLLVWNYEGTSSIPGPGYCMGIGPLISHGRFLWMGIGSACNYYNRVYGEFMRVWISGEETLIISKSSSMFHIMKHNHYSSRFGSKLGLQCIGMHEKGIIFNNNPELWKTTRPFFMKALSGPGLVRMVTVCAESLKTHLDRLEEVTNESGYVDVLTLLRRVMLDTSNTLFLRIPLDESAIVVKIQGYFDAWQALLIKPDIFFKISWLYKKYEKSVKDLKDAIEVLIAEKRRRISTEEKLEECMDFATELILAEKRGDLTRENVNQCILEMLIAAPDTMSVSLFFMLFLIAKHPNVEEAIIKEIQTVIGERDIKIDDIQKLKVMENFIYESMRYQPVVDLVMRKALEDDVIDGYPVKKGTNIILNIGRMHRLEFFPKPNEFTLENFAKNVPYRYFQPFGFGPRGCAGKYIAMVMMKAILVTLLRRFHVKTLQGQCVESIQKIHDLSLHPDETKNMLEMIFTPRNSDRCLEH

RAW264.7 [3] = test: Antiinflammatory activity in mouse RAW264.7 cells assessed as inhibition of LPS-induced NO production preincubated for 30 mins before LPS challenge measured after 24 hrs by Griess method; assay type: functional, cell-based
MCF7 = test: Antiproliferative activity against human MCF7 cells after 72 hrs by SRB assay; assay type: functional, cell-based; details: MCF7, 72 h
How it was run: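 MCF-7 breast cancer cells exposed to serially diluted compounds (DMSO) for 72 h at 37 °C in CO2 incubator; fixed with 10% trichloroacetic acid, stained with 0.4% SRB, OD read at 515 nm. Zero-day control of 1 × 10^4 cells per well processed after 30 min. Survival = (OD test − OD zero-day)/(OD control − OD zero-day) × 100; IC50 from survival.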

Aromatase [4] = target: T1, Aromatase; details: 2 h, read-out: Imax
[5] = Inhibition of TNFalpha-activated NF-kappaB expressed in HEK293 cells by luciferase reporter gene assay; assay type: cell-based
RAW264.7 [6] = test: Antiinflammatory activity in mouse RAW264.7 cells assessed as inhibition of LPS-induced NO production at 40 uM preincubated for 30 mins before LPS challenge by Griess method
[7] = tested on: Radical scavenging activity; test: Antioxidant activity assessed as DPPH free radical scavenging activity at 400 uM after 30 mins by spectrophotometry; assay type: functional
[8] = target: NAD(P)H dehydrogenase [quinone] 1 (Mus musculus) (UniProt Q64669); test: Induction of QR1 activity in mouse Hepa-1c1c7 cells using MTT as substrate by spectrophotometry; assay type: cell-based
How it was run: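 Mouse hepatoma Hepa 1c1c7 cells were incubated with compound, then permeabilised with digitonin. QR1 activity was read as MTT reduction to formazan at 595 nm, with crystal violet total protein run in parallel. Induction ratio is activity versus control; CD is the concentration doubling activity, derived only when the ratio is above 2.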

[9] = target: NAD(P)H dehydrogenase [quinone] 1 (Mus musculus) (UniProt Q64669); test: Induction of QR1-mediated cytoprotective activity in mouse TAOc1 mutant Hepa cells at 50 uM assessed as cell survival; assay type: cell-based
[10] = target: NAD(P)H dehydrogenase [quinone] 1 (Mus musculus) (UniProt Q64669); test: Induction of QR1-mediated cytoprotective activity in mouse BPrc1 cells at 50 uM assessed as cell survival; assay type: cell-based
Aromatase [11] = target: T1, Aromatase; test: Ratio of trans-resveratrol IC50 to compound IC50 for human aromatase
HEK293 = test: Inhibition of TNFalpha-activated NF-kappaB expressed in HEK293 cells at 50 uM by luciferase reporter gene assay; assay type: cell-based
[12] = target: NAD(P)H dehydrogenase [quinone] 1 (Mus musculus) (UniProt Q64669); test: Induction of QR1 activity in mouse TAOc1 mutant Hepa cells using MTT as substrate by spectrophotometry; assay type: cell-based
[13] = target: NAD(P)H dehydrogenase [quinone] 1 (Mus musculus) (UniProt Q64669); test: Induction of QR1 activity in mouse BPrc1 cells using MTT as substrate by spectrophotometry; assay type: cell-based

Sequence of NAD(P)H dehydrogenase [quinone] 1 (Mus musculus) (Q64669 whole entry): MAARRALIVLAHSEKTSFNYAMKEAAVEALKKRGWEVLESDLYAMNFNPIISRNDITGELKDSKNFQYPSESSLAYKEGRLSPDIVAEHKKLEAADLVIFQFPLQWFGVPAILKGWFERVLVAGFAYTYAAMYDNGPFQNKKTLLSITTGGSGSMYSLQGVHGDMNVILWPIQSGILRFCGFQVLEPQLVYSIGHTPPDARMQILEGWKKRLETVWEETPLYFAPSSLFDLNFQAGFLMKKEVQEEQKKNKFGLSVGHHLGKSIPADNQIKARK

| SMILES | Survival [1] | IC50 (Aromatase [2]) | IC50 (RAW264.7 [3]) | IC50 (MCF7) | inhibition at 50 µM (Aromatase [4]) | IC50 [5] | inhibition at 40 µM (RAW264.7 [6]) | inhibition [7] | CD [8] | Survival [9] | Survival [10] | Ratio IC50 (Aromatase [11]) | inhibition (HEK293) | CD [12] | CD [13] |
| --- | --- | --- | --- | --- | --- | --- | --- | --- | --- | --- | --- | --- | --- | --- | --- |
| Nc1ccc(-c2nsc(-c3ccc(N)cc3)n2)cc1 | 66.1% | 26.5 µM | 23.3 µM | 30.8 µM | 70.4% | 7.6 µM | – | – | – | – | – | – | – | – | – |
| Cc1cccc(-c2nsc(-c3cccc(C)c3)n2)c1 | 33.7% | > 50 µM | – | 22.1 µM | 32.9% | 0.8 µM | 0.9% | 1.9% | 4 µM | 94.9% | 100% | – | – | – | – |
| c1cc(-c2nsc(-c3ccncc3)n2)ccn1 | 86.6% | 0.8 µM | – | – | 98% | – | 0.9% | -35.6% | – | – | – | 30 | 7.2% | – | – |
| Brc1cccc(-c2nsc(-c3cccc(Br)c3)n2)c1 | 79.3% | > 50 µM | – | 31 µM | 48.4% | – | 22.8% | 1% | 0.059 µM | 77.7% | 92.3% | – | 0% | 2.5 µM | 6.5 µM |
| c1cncc(-c2nsc(-c3cccnc3)n2)c1 | 73.5% | 0.2 µM | – | – | 97.2% | – | 1.3% | – | 53.1 µM | 71.6% | 87.8% | 125 | 30.9% | – | – |
| Ic1ccccc1-c1nsc(-c2ccccc2I)n1 | 48.8% | > 50 µM | 30 µM | – | 39.4% | – | 30% | 3.4% | – | 69.8% | 95.1% | – | – | 6.3 µM | 8.1 µM |
| Oc1cccc(-c2nsc(-c3cccc(O)c3)n2)c1 | 4% | > 50 µM | – | – | 24.4% | 38.1 µM | 47.4% | – | – | 63.7% | 94.3% | – | – | – | – |
| Oc1ccc(-c2nsc(-c3ccc(O)cc3)n2)cc1 | 36.5% | > 50 µM | 13.5 µM | 4.7 µM | 50.4% | 19.3 µM | 93.7% | 3.4% | – | – | – | – | – | – | – |
| c1ccc(-c2nsc(-c3ccccc3)n2)cc1 | 50.3% | > 50 µM | – | 24.4 µM | 60.2% | 47.4 µM | 55.7% | – | – | 85.9% | 77.8% | – | – | 18.6 µM | 49.7 µM |
| Cc1ccc(Cl)cc1-c1nsc(-c2cc(Cl)ccc2C)n1 | 37.9% | > 50 µM | – | 29 µM | 22% | – | 25.9% | 1.3% | 0.47 µM | 80.2% | 91.5% | – | 29.7% | 2 µM | 4.4 µM |
| COc1cccc(-c2nsc(-c3cccc(OC)c3)n2)c1 | 63.7% | > 50 µM | – | 24.2 µM | 26.6% | 0.4 µM | 17.6% | -2.1% | 4.03 µM | 76.3% | 97.1% | – | 93.9% | – | – |

— ChEMBL document CHEMBL1938272 (Bioorg Med Chem, 2012)
